Test results reported in PubChem BioAssay AID602126 (Broad Institute, 2011).
Calls of active or inactive are those of the source.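 The calls were made as follows: active = compounds cutting cell ATP light whose fitted AC50 is at most double the top dose tried; inconclusive = flat moderate signal loss, or an unreliable curve fit; inactive = the rest.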

System: ldlA[mSR-BI] CHO cells viability, CellTiter-Glo ATP luminescence, 24 h
Assay: ldlA[mSR-BI] cell viability loss – CellTiter-Glo luminescence, 24 h, dry powder, set 5, cytotoxicity control for SR-BI HDL uptake inhibitor project, dose response (AID 602126)
Summary of the method: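 Detection: luminescence of cellular ATP via CellTiter-Glo luciferase reagent; test system: ldlA[mSR-BI] cells; read-out: IC50 of cell viability from ATP-dependent luminescence; schedule: 24 h compound exposure at 37 °C, then 10 min with detection reagent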

SMILES: COC(=O)c1cn(C(=O)c2cccc3ccccc23)c2ccccc12
- AC50: 38 µM

SMILES: CC(C(=O)NC1CCCC1)N(C(=O)Cn1nnc(-c2cccc(F)c2)n1)C1CCCCC1 (stereo not drawn)
- AC50: > 70 µM (inactive)

SMILES: O=C(CN(C(=O)Cn1nnc(-c2ccc3c(c2)OCO3)n1)C1CCCCC1)NC1CCCC1
- AC50: > 70 µM (inactive)

SMILES: CCNC(=O)N1CCc2cc(-c3csc(NC(=O)c4cc(OC)cc(OC)c4)n3)ccc21
- AC50: 60 µM

SMILES: COc1cccc(-c2csc(N3CCN(C(=S)Nc4cccc(Cl)c4)CC3)n2)c1
- AC50: 51.7 µM

SMILES: COc1cc(OC)cc(C(=O)Nc2nc(-c3ccc4[nH]ccc4c3)cs2)c1
- AC50: 15.6 µM

SMILES: CCC(=O)N1CCc2cc(-c3csc(NC(=O)c4cccc(OC)n4)n3)ccc21
- AC50: 66.5 µM

SMILES: COc1cc(OC)cc(C(=O)Nc2nc(-c3ccc4c(c3)CCN4)cs2)c1
- AC50: 46.5 µM

SMILES: C[C@H]1CN([C@@H](C)CO)C(=O)c2cccc(NC(=O)Nc3ccccc3)c2O[C@@H]1CN(C)Cc1ccccc1
- AC50: > 70 µM (inactive)

SMILES: CCCCCCC1CCC/C1=N\NC(N)=S (stereo not drawn)
- AC50: 2.13 µM

SMILES: COc1ccc(-c2nnn(CC(=O)N(CC(=O)NC3CCCC3)C3CCCCC3)n2)cc1OC
- AC50: > 70 µM (inactive)

SMILES: COc1cc(OC)cc(C(=O)Nc2nc(-c3ccc4c(c3)CCN4C(=O)CN(C)C)cs2)c1
- AC50: 20.2 µM

SMILES: O=C(Nc1cccc(NC(=O)c2cc([N+](=O)[O-])ccc2Cl)n1)c1cc([N+](=O)[O-])ccc1Cl
- AC50: 21.9 µM

SMILES: CCC(=O)N1CCc2cc(-c3cn4ccccc4n3)ccc21
- AC50: 15.8 µM

SMILES: CC(C)NC(=O)Nc1cccc2c1O[C@H](CN(C)Cc1ccc(Cl)c(Cl)c1)[C@@H](C)CN([C@@H](C)CO)C2=O
- AC50: > 70 µM (inactive)

SMILES: O=C(CN(C(=O)Cn1nnc(-c2ccc(Cl)c(Cl)c2)n1)C1CCCCC1)NC1CCCC1
- AC50: 46.2 µM

SMILES: O=C(Nc1ccc(-c2nc3ccc(NC(=O)c4ccc(Cl)cc4)cc3[nH]2)cc1)c1ccc(Cl)cc1
- AC50: 1.3 µM

SMILES: O=C(Nc1ccccc1)c1ccccc1NS(=O)(=O)c1ccc(Cl)cc1
- AC50: 32.5 µM

SMILES: C[C@@H]1CN([C@H](C)CO)C(=O)c2cc(NC(=O)Cc3cn(C)c4ccccc34)ccc2O[C@@H]1CN(C)S(=O)(=O)c1ccc(Cl)cc1
- AC50: > 70 µM (inactive)

SMILES: CC(C(=O)NC1CCCC1)N(C(=O)Cn1nnc(-c2ccc(Cl)c(Cl)c2)n1)C1CCCCC1 (stereo not drawn)
- AC50: 37 µM

SMILES: C[C@H]1CN([C@@H](C)CO)C(=O)c2cccc(NC(=O)Nc3ccc(F)cc3)c2O[C@@H]1CN(C)Cc1ccc(Cl)c(Cl)c1
- AC50: 21.6 µM

SMILES: O=C(Nc1cc(C(F)(F)F)ccc1Cl)c1ccccc1NS(=O)(=O)c1ccc(Cl)cc1
- AC50: 0.285 µM

SMILES: O=C(Nc1cc(Cl)ccc1Cl)c1cc(Br)ccc1NS(=O)(=O)c1ccc(Cl)c([N+](=O)[O-])c1
- AC50: 21 µM

SMILES: C[C@@H]1CN([C@@H](C)CO)C(=O)c2cc(NC(=O)Cc3cn(C)c4ccccc34)ccc2O[C@@H]1CN(C)S(=O)(=O)c1ccc(F)cc1
- AC50: > 70 µM (inactive)

SMILES: C[C@@H]1CN([C@@H](C)CO)C(=O)c2cc(NC(=O)Cc3cn(C)c4ccccc34)ccc2O[C@@H]1CN(C)S(=O)(=O)c1ccc(Cl)cc1
- AC50: > 70 µM (inactive)

SMILES: CCC(=O)N1CCc2cc(-c3csc(NC(=O)c4cccc(OC(F)(F)F)c4)n3)ccc21
- AC50: > 70 µM (inactive)

SMILES: COc1ccc(-c2cc(CC(=O)N(C3CCCCC3)C(C)C(=O)NC3CCCC3)no2)cc1OC (stereo not drawn)
- AC50: > 70 µM (inactive)

SMILES: O=C(CN(C(=O)Cn1nnc(-c2ccc3c(c2)OC(F)(F)O3)n1)C1CCCCC1)NC1CCCC1
- AC50: > 70 µM (inactive)

SMILES: CCC(=O)N1CCc2cc(-c3csc(NC(=O)C4CCCO4)n3)ccc21 (stereo not drawn)
- AC50: 46.5 µM

SMILES: COCC(=O)N1CCc2cc(-c3csc(NC(=O)c4cc(OC)cc(OC)c4)n3)ccc21
- AC50: > 70 µM (inactive)

SMILES: CCC(=O)Nc1ccc(-c2csc(N)n2)cc1
- AC50: > 70 µM (inactive)

SMILES: C[C@H]1CN([C@@H](C)CO)C(=O)c2cc(NC(=O)Cc3cn(C)c4ccccc34)ccc2O[C@H]1CN(C)S(=O)(=O)c1ccc(Cl)cc1
- AC50: > 70 µM (inactive)

SMILES: CCC(=O)N1CCc2cc(-c3csc(NC(=O)c4cccc(OC)c4)n3)ccc21
- AC50: > 70 µM (inactive)
